Entries after “also recorded” stand apart in the source; their conditions may differ. Where two headings read alike, the source gives them in different places. Bounds are passed on as bounds.

Data on seven compounds can be found in paper PMC4398655 (Bioorganic & medicinal chemistry, 2015).

Series [1] deals with MCF-7 breast cancer cells. As to conditions: 10 μM for 72 h, relative percent cell viability only; cited from earlier work.
The test system of series [2] is PC-3 prostate cancer cells. As to conditions: 10 μM for 72 h, relative percent cell viability only; cited from earlier work.
Series [3] deals with HCT-116 colon cancer cells. The series is described as follows: Morphological analysis by microscopy, HCT-116. As to conditions: 68 h. Format: cell-based, human. In short, it runs like this: (§1)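 Cells from the MTT setup, with and without test compound, were photographed at 68 h on an inverted microscope for each triplicate treatment. Images for the different concentrations were compared double-blind for cell size, shape and number.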

Series [4] relates to HCT-116 colon cancer cells. As to conditions: 10 μM for 72 h, relative percent cell viability only; cited from earlier work.
The test system of series [5] is PC-3 prostate cancer cells. The experiment in a line: Morphological analysis by microscopy, PC-3. As to conditions: 68 h. Format: cell-based, human. In outline: as §1
Series [6] relates to six human cancer cell lines (HCT-116, S1, DU-145, PC-3, MDA-MB-231, MCF-7). The series is described as follows: MTT cell cytotoxicity assay, panel of cancer cell lines. As to conditions: for IC50: Homo sapiens. Format: cell-based. In outline: (§2)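 Cell lines grown as adherent monolayers in DMEM with 10% FBS at 37°C, 5% CO2. Trypsinised cells seeded at 5×10^3 cells/well and exposed to test compound at 0.1 to 100 μM for 72 h. MTT (4 mg/ml) added for 4 h, formazan dissolved in DMSO, and absorbance read at 570 nm. IC50 derived from survival curves by the Bliss method. Mean±SD from at least three experiments, each in triplicate.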
(In general: Tetrazolium assays rely on reduction of a dye to a coloured formazan, in cell work by metabolically active cells.)

Series [7] has as its system ABCB1 (P-glycoprotein, MDR1). The experiment in a line: MTT cell cytotoxicity assay, ABCB1 overexpressing cells. Format: cell-based. As to conditions: human, HEK293/ABCB1 cells (P-glycoprotein overexpressing).
In series [8] the test system is HEK293/pcDNA3.1 human primary embryonic kidney cells. The series is described as follows: MTT cell cytotoxicity assay, HEK293/pcDNA3.1. Format: cell-based. As to conditions: HEK293, 72 h, read-out: IC50 ± SD, HEK 293/pcDNA.3.1. In outline:
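Empty-vector-transfected HEK293 cells, grown adherent in DMEM + 10% FBS at 37°C, 5% CO2, were trypsinised and seeded at 5×10³ cells/well. Test compound was added at 0.1–100 μM for 72 h. MTT solution (4 mg/ml) was then added for 4 h, and formazan was dissolved in DMSO and read at 570 nm. IC50 was derived from survival curves by the Bliss method; mean±SD from ≥3 experiments, each in triplicate.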

Series [9] concerns PC-3 prostate cancer cells. The experiment in a line: MTT cell cytotoxicity assay, PC-3. Format: cell-based. As to conditions: Homo sapiens, 72 h, read-out: IC50 ± SD, PC3. In outline:
as §2

Setting [10] is: read-out: mean IC50 values in all the cancer cell lines tested.

For `COc1cc(/C=C/C(=O)CC(C)=O)ccc1O` [VA-2, hispolon methyl ether], in series [1], the “activity against MCF-7 (previous study)” value is recorded as “active”. The “activity against PC-3 (previous study)” value in series [2] is recorded as “active”. Besides, the “morphological analysis (cell number, cell size)” value in series [3] (1 μM) and in series [5] (1 μM) was “marked reduction of cell number; also recorded: significant reduction of cell number” in each case. Besides, the “activity against HCT-116 (previous study)” value in [4] is recorded as “active”. The IC50 in series [6] (read-out: observed mean IC50 values in colon and prostate cancer cell lines) was in the range of 1.4 to 6.3 µM.
For the compound `COc1ccc(CCC(=O)CC(C)=O)cc1` [VA-18, 6-(4-methoxyphenyl)hexane-2,4-dione], in [7], the IC50 at 72 h turned out to be 51.2 ± 10.3 µM. Besides, in series [8], the IC50 worked out at 50.2 ± 8.9 µM.
For `COc1cc(CCC(=O)CC(C)=O)ccc1O` [VA-16], the morphological characteristics entry in series [3] (concentrations up to 100 μM) and in [5] (concentrations up to 100 μM) was “no significant change” in each case. In addition, the “activity (inhibition of cell survival) in the tested concentration range” value in series [6] (MTT, concentrations up to 100 μM) is “no significant activity”. Also, in [9], the IC50 is more than 100 µM.
Regarding `COc1ccc(/C=C/c2cc(C)n[nH]2)cc1` [VA-15, (E)-5-(4-methoxystyryl)-3-methyl-1H-Pyrazole], in series [6] (setting [10]), the IC50 was 3.3 to 10.7 µM.
In the case of `CC(=O)CC(=O)/C=C/c1ccc(O)cc1` [VA-3, dehydroxy hispolon], the “activity against MCF-7 (previous study)” value in [1] was “active”. The “activity against PC-3 (previous study)” value in series [2] is reported as “active”. Moreover, in series [4], the “activity against HCT-116 (previous study)” value is listed as “active”.
As for `Cc1cc(/C=C/c2ccc(O)c(O)c2)on1` [VA-7], the IC50 in series [6] (setting [10]) is 3.3 to 10.7 µM.
As to `CC(=O)/C=C(O)/C=C/c1ccc(O)c(O)c1` [VA-1, Hispolon], the “activity against MCF-7 (previous study)” value in series [1] is reported as “active”. The “activity against PC-3 (previous study)” value in [2] is “active”. In series [4], the “activity against HCT-116 (previous study)” value is on record as “active”.
